Test results reported in ChEMBL document CHEMBL1154674, “Synthesis and evaluation of three 18F-labeled aminophenylbenzothiazoles as amyloid imaging agents” (J Med Chem, 2009).

Target: Amyloid-beta precursor protein (Homo sapiens, UniProt P05067)
Assay: Displacement of [125I]IMPY from beta-amyloid plaques in Alzheimer's disease patient brain homogenate
Format: tissue-based
Outline: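 Test compound was added at 10^-5–10^-10 M, serially diluted in PBS containing 0.1% BSA. Nonspecific binding was defined with 600 nM unlabeled IMPY. Incubation was 37 °C for 2 h, followed by GF/B vacuum filtration, PBS washes and γ counting. Ki came from nonlinear regression.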

Chain of Amyloid-beta precursor protein (P05067 whole entry): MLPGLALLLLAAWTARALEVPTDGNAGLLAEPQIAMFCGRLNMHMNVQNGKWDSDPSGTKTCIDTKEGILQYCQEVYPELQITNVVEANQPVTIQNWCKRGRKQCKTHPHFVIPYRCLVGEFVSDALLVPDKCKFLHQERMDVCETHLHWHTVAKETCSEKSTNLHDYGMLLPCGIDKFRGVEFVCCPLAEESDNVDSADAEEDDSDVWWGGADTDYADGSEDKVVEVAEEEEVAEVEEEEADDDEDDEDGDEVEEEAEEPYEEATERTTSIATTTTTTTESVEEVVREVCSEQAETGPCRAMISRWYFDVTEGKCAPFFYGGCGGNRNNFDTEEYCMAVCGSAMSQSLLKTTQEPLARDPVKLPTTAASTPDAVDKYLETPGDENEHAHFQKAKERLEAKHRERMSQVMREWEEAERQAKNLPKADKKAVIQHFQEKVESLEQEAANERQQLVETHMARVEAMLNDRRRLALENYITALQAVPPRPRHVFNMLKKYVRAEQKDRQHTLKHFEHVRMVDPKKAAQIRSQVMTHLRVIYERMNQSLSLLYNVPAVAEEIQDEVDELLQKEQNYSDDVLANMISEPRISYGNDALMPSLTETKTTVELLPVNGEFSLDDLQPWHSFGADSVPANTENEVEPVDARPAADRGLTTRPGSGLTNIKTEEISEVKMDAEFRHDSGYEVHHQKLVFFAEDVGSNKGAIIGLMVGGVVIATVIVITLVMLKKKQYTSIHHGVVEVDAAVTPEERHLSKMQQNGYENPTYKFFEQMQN

Ki: 3.8 nM
Structure (SMILES): CN(C)c1ccc2nc(-c3ccc(F)cc3)sc2c1
